ChEMBL document CHEMBL4049424, “Hydroxypyridinone and 5-Aminolaevulinic Acid Conjugates for Photodynamic Therapy” (J Med Chem, 2017)

Columns and labels:
[1] = Drug metabolism in human KB cells assessed as protoporphyrin 9 formation at 500 uM preincubated for 1 hr at 4 degC followed by compound washout and subsequent incubation for 4 hrs at 37 degC by fluorescence spectrometer; format: ADME, cell-based
Outline: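 KB cells exposed 1 h to 500 μM prodrug in clear medium at either 4 °C or 37 °C, plates foil-wrapped. Compound then removed, PBS rinse, fresh medium, both plates 4 h at 37 °C. PpIX read in wells at 405/635 nm after subtracting untreated wells.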

[2] = tested on: KB; test: Dark toxicity against human KB cells at 200 uM preincubated for 4 hrs followed by compound washout measured after 24 hrs by MTT assay; format: cell-based
Outline: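 Dark toxicity in KB cells: 200 μM compound for 4 h with no light, removed, cells kept 24 h. Viability by MTT (2 h, A570 after DMSO solubilisation), given as % of untreated controls. Triplicate.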

[3] = tested on: MCF7R; test: Phototoxicity in human doxorubicin resistant MCF7/R cells assessed as reduction in cell viability preincubated for 4 hrs followed by irradiation with blue light at 2.5 J/cm2 and subsequent incubation for 18 hrs measured after 24 hrs post treatment by MTT assay; format: functional; details: for CC50: light or radiation study, read-out: LD50 (the source's name)
Outline: (§1)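 Cells seeded ~5 × 10^4 per well, grown 48 h, washed with PBS, then 4 h with compound (five concentrations within 1–100 μM, triplicate, three untreated control wells per plate). Irradiated with blue light, peak ~420 nm, 2.5 J/cm². Medium replaced, cells kept a further 18 h. MTT read at A570 24 h after treatment; survival expressed as percentage of control. LD50 taken from two sets of experiments.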

[4] = Drug metabolism in human doxorubicin resistant MCF7/R cells assessed as formation of protoporphyrin 9 at 100 uM after 6 hrs by fluorescence spectrometer; format: ADME, cell-based; details: mcf7r
Outline: (§2)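 MCF-7R monolayers exposed 6 h at 37 °C to ALA, conjugates or ALA hexyl/octyl esters at 1–100 μM in serum-free medium. PpIX emission at 635 nm (405 nm excitation; spectra 600–750 nm) read in wells. Untreated controls subtracted; mean of triplicates in arbitrary units.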

[5] = tested on: CNE-2; test: Phototoxicity in human CNE2 cells assessed as reduction in cell viability preincubated for 4 hrs followed by irradiation with 6 J/cm2 light dose measured after 24 hrs by MTT assay; format: functional
[6] = tested on: MCF7; test: Phototoxicity in human MCF7 cells assessed as reduction in cell viability preincubated for 4 hrs followed by irradiation with blue light at 2.5 J/cm2 and subsequent incubation for 18 hrs measured after 24 hrs post treatment by MTT assay; format: functional; details: for CC50: MCF7, light or radiation study, read-out: LD50 (the source's name); outline: as §1
[7] = tested on: KB; test: Dark toxicity against human KB cells assessed as cell survival at 100 uM after 24 hrs by MTT assay; format: cell-based
[8] = tested on: KB; test: Phototoxicity in human KB cells assessed as reduction in cell viability preincubated for 4 hrs followed by irradiation with blue light at 2.5 J/cm2 and subsequent incubation for 18 hrs measured after 24 hrs post treatment by MTT assay; format: functional; details: for CC50: light or radiation study, read-out: LD50 (the source's name); outline: as §1
[9] = Drug metabolism in mouse PAM212 cells assessed as formation of protoporphyrin 9 at 0.01 mM after 6 hrs by fluorescence spectrometer relative to ALA; format: ADME, cell-based; details: pam212, 6 h, 10 µM
[10] = Drug metabolism in human KB cells assessed as formation of protoporphyrin 9 after 2 to 24 hrs by fluorescence spectrometer; format: ADME, cell-based
Outline: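 KB monolayers (48 h after seeding ~5×10^4/well) washed, then given prodrug or ALA at 50 μM in serum-free medium at 37 °C. PpIX fluorescence read in wells at 2, 4, 6 and 24 h, excitation 405 nm, emission 635 nm. Untreated wells subtracted for autofluorescence; mean intensity in arbitrary units, triplicate.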

[11] = tested on: CNE-2; test: Potency index, ratio of ALA LD80 to test compound LD80 for phototoxicity against human CNE2 cells; format: functional
[12] = tested on: CNE-2; test: Phototoxicity in human CNE2 cells assessed as reduction in cell viability preincubated for 4 hrs followed by irradiation with 4 J/cm2 light dose measured after 24 hrs by MTT assay; format: functional
[13] = Dark toxicity against human KB cells assessed as cell survival at 100 uM after 4 hrs by MTT assay; format: cell-based; details: read-out: Survival
Outline: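 Cells seeded ~5 × 10^4 per well, grown 48 h, washed with PBS, then exposed to compound in medium for 4 h without irradiation. Incubation then continued for 24 h after prodrug removal. Viability by MTT (1 mg/mL, 2 h), formazan dissolved in DMSO, A570, expressed as percentage of untreated control wells on the same plate. Triplicate.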

[14] = tested on: KB; test: Dark toxicity against human KB cells preincubated for 4 hrs followed by compound washout measured after 24 hrs by MTT assay; format: cell-based
Outline: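 KB cells seeded ~5×10^4/well, grown 48 h, PBS-washed, then exposed to compound for 4 h without irradiation. Medium replaced and cells kept a further ~24 h. Survival by MTT (1 mg/mL in EMEM, 2 h), formazan dissolved in DMSO, A570, expressed as % of untreated control wells. Triplicate wells.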

[15] = Drug metabolism in human doxorubicin resistant MCF7/R cells assessed as formation of protoporphyrin 9 preincubated for 2 hrs followed by compound washout measured after 24 hrs by HPLC-based fluorescence analysis; format: ADME, cell-based; details: mcf7r
Outline: (§3)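 Cells given ALA or conjugate for 2 h at 37 °C, then fresh medium without compound. At 24 h, lysed in CelLytic (15 min, room temperature), scraped and spun 1800g for 10 min. Supernatant PpIX read by fluorescence at 405/635 nm and normalised per mg protein (BCA). Untreated blanks subtracted.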

[16] = Drug metabolism in human doxorubicin resistant MCF7/R cells assessed as formation of protoporphyrin 9 at 100 uM after 6 hrs by fluorescence spectrometer relative to ALA; format: ADME, cell-based; details: mcf7r; outline: as §2
[17] = Drug metabolism in human KB cells assessed as formation of protoporphyrin 9 at 100 uM after 6 to 24 hrs by fluorescence spectrometer; format: ADME, cell-based
Outline: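 Time course in KB cells at 37 °C after 100 μM conjugate, ALA, or 1:1 ALA + HPO mixture in serum-free medium. Well PpIX fluorescence read at 405 nm excitation / 635 nm emission, control autofluorescence subtracted, triplicate means.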

[18] = Drug metabolism in human KB cells assessed as formation of protoporphyrin 9 preincubated for 2 hrs followed by compound washout measured after 24 hrs by HPLC-based fluorescence analysis; format: ADME, cell-based; outline: as §3

Row | Compound | Drug metabolism [1] | Activity [2] | Activity [3] | CC50 [3] [µM] | Activity [6] | CC50 [6] [µM] | Activity [7] | Activity [8] | CC50 [8] [µM] | Drug metabolism [10] | also measured
1 | NCC(=O)CCC(=O)O [AMINOLEVULINIC ACID] | Metabolite_Notdetected | Non-Toxic | Dose-dependent effect | 122 | Dose-dependent effect | 131 | Non-Toxic | Dose-dependent effect | 124 |  | Drug metabolism [4]: Metabolite_Detected; LD80 [5]: 0.75 mM
2 | COC(=O)CCC(=O)CNC(=O)[C@H](Cc1ccccc1)NC(C)=O |  |  |  |  |  |  |  |  |  |  | fold change (FC) [9]: 5
3 | CCCCCCOC(=O)CCC(=O)CN [HEXAMINOLEVULINATE] |  |  | Dose-dependent effect | 8.4 | Dose-dependent effect | 9.3 |  | Dose-dependent effect | 2.6 | Metabolite_Detected | Ratio [11]: 40; LD80 [12]: 0.03 mM; viability at 4 h, 100 µM [13]: 9%; Activity [14]: Toxic
4 | CCc1c(O)c(=O)ccn1CCOCCOCCOC(=O)CCC(=O)CN.Cl | Metabolite_Detected | Non-Toxic | Dose-dependent effect | 11.3 | Dose-dependent effect | 15.8 | Non-Toxic | Dose-dependent effect | 19.6 | Metabolite_Detected | Drug metabolism [15]: Metabolite_Detected; fold change (FC) [16]: 20; Drug metabolism [17]: Metabolite_Detected; Drug metabolism [18]: Metabolite_Detected
